The values below come from PMC7658073 (Clinical Pharmacokinetics, 2020).

Like-named read-outs stand apart in the source and are kept apart here. Where only a bound is given, the exact number is not on record here.

For series [1], the target named is T1, organic cation transporter 2 (Homo sapiens, UniProt O15244).
T1 sequence (O15244 1-555): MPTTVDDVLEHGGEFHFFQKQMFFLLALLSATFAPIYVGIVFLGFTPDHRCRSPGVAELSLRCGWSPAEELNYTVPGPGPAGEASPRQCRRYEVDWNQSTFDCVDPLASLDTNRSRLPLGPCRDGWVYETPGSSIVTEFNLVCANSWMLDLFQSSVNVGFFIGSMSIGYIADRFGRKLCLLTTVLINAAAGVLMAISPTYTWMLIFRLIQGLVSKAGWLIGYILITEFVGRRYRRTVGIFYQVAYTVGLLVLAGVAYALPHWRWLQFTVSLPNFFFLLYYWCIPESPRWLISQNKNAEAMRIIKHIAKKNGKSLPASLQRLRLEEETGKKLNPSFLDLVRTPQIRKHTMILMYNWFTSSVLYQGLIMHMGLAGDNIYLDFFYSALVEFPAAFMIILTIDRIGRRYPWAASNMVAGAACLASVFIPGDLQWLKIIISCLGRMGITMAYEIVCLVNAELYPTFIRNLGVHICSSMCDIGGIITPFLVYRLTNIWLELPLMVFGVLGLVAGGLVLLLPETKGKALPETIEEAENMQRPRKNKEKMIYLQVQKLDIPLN
The series can be described thus: Inhibitory potency towards OCT2. The format is in vitro ADME.

Series [2] is described as follows: All phase I studies in healthy volunteers. The format is in vivo, human. In a few lines:
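Healthy male volunteers, excluding regular medication, interacting foods/beverages or supplements, and non-adherence to smoking rules. All study drugs given orally. Tolerability recorded as treatment-emergent adverse events. Non-compartmental PK: AUC0–∞ by linear-log trapezoid plus extrapolation from the terminal log-linear slope; Cmax and trough read directly. Log-transformed parameters compared by ANOVA to give geometric mean ratios with 90% CIs.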

Series [3] has as its target T2, UGT2B7 (Homo sapiens, UniProt P16662).
T2 sequence (P16662 24-529): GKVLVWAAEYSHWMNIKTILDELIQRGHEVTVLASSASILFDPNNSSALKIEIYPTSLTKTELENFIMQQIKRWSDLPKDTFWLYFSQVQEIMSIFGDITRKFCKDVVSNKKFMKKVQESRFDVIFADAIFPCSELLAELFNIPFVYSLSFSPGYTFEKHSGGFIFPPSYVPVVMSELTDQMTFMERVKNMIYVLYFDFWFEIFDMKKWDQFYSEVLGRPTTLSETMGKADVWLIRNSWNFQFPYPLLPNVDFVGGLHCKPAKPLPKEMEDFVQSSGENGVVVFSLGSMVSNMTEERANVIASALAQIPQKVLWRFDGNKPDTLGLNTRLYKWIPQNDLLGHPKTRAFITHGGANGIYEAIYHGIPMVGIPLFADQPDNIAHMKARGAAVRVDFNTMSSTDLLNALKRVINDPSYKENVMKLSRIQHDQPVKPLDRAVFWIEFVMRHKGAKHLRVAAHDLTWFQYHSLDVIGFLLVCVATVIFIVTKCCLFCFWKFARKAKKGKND
Kind of series: Inhibitory potency towards UGT isoforms: UGT2B7. It counts as in vitro ADME.

The conditions of series [4]: cited from earlier work.
Series [5] can be described thus: Phase I DDI study with rifampicin. The format is in vivo, human. In a few lines: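 Non-randomized, non-blinded, fixed-sequence study in healthy men. Test compound 10 mg single oral dose, fed, alone and then with rifampicin 600 mg QD orally for 9 days (pre- and co-treatment).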
For series [6], the target named is T3, UGT2B4 (Homo sapiens, UniProt P06133).
T3 sequence (P06133 24-528): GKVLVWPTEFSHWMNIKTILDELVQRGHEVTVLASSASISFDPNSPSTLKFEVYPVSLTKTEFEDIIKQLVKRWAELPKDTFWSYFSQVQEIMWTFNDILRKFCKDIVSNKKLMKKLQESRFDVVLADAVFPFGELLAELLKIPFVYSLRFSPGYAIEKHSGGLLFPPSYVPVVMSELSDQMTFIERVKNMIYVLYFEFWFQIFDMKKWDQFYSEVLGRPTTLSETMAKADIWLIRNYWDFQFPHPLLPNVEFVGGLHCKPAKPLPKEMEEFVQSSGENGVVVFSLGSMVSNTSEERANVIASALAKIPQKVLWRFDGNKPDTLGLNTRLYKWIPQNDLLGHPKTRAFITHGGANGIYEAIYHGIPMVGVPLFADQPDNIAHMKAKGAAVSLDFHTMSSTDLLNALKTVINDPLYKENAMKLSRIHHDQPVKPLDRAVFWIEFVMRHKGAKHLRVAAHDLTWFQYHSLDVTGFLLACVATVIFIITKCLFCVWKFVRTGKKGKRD
Kind of series: Inhibitory potency towards UGT isoforms: UGT2B4. The format is in vitro ADME.

A short description of series [7]: Phase I DDI study with sildenafil. The format is in vivo, human.
Series [8] deals with T4, organic cation transporter 1 (Homo sapiens, UniProt O15245).
T4 sequence (O15245 1-554): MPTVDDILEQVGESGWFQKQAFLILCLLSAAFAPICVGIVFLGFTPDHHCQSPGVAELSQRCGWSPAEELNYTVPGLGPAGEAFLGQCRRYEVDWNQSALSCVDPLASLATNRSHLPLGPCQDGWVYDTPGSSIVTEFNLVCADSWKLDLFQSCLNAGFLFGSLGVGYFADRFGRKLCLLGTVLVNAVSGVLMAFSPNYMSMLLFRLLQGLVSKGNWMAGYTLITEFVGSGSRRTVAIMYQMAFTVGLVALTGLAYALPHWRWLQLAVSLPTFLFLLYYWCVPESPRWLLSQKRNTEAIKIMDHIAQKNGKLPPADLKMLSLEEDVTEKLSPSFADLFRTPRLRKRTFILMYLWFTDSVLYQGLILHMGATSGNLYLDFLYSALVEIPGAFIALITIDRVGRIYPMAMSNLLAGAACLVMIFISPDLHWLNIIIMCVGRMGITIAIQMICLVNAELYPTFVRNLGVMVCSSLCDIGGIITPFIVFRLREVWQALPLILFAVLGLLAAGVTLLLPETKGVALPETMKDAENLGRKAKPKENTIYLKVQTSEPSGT
The series can be described thus: Inhibitory potency towards OCT1. The format is in vitro ADME.

In series [9] the target is T4, organic cation transporter 1. The series can be described thus: Substrate properties towards OCT1. It counts as in vitro ADME.
Setting [10] is: with rifampicin 600 mg QD vs vericiguat 10 mg SD alone, fed.
The mark [11] stands for this setting: with sildenafil 100 mg vs without, vericiguat 10 mg QD, fed.

As usually defined, the IC50 is the concentration that inhibits the measured activity by half. A lower IC50 goes with inhibition by little substance. For the compound `COC(=O)Nc1c(N)nc(-c2nn(Cc3ccccc3F)c3ncc(F)cc23)nc1N` [Vericiguat], the IC50 in [1] was above 5 µM; in series [3], above 50 µM; in series [6], above 50 µM; in series [8], above 50 µM. The “Changes in vericiguat exposure in the phase I DDI studies” value in series [2] (all ten DDI studies) was at most 30%. Further, the Tolerability result in [2] (healthy volunteers, all phase I studies) is on record as “generally well tolerated”. Moreover, the Clearance is given as 1.6 L/h in series [4] (healthy volunteers) and 1.3 L/h in series [4] (patients with HFrEF). In addition, the “Variability in steady-state AUC” value in series [4] (population PK model, patients with HFrEF) is “about 30%”. The “Decrease in Cmax of vericiguat” value in [5] (pre- and co-treatment with rifampicin) is on record as 9%. In addition, the “Decrease in AUC of vericiguat” value in [5] (pre- and co-treatment with rifampicin 600 mg once daily) worked out at 29%. For the same compound, in series [5] (setting [10]), the “AUC of vericiguat, point estimate of treatment ratio” value is on record as 0.713. The “Cmax of vericiguat, point estimate of treatment ratio” value in [5] (setting [10]) is on record as 0.914. In addition, the “Decrease in vericiguat exposure (differences in PK parameters)” value in series [7] (co-administration with sildenafil 50 mg) is given as “less than 9%”. Also, the “AUC0–24,md of vericiguat, point estimate of treatment ratio” value in series [7] (setting [11]) is reported as 0.993. Moreover, the “Cmax,md of vericiguat, point estimate of treatment ratio” value in [7] (setting [11]) is recorded as 0.970. For the same compound, the “Substrate of organic cation transporter 1” value in [9] is given as “not a substrate”.
